Compounds with a hit are over-represented: about 1.5% of the library has one in this group of screens.
CCR6 antagonist: CCR6 (human) receptor antagonism | P51684 | CHO-K1 CCR6 PathHunter beta-arrestin, luminescence, CCL20-stimulated | inhibition, % at 20 µM | 0.49% of 340,000 active;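 active = compounds whose inhibition of the agonist-driven luminescence signal at 20 µM reaches about 50%, limit read from the data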;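 note: cells stimulated with CCL20 at 14 nM final; plate controls were DMSO with CCL20 for no effect and DMSO without agonist for full effect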
EBI2 antag: blocks human EBI2 receptor beta-arrestin signaling | P32249 | EBI2 beta-arrestin recruitment, luminescence, 7a,25-OHC stimulated | inhibition, % at 5 µM | 0.81% of 360,000 active; in the data active = inhibition above about 38%;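 note: enzyme fragment complementation signal reports receptor beta-arrestin coupling in cells; 0% = agonist plus DMSO wells and 100% = wells without agonist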
Target sequence (P32249 whole entry, looked up, the tested form may be a part): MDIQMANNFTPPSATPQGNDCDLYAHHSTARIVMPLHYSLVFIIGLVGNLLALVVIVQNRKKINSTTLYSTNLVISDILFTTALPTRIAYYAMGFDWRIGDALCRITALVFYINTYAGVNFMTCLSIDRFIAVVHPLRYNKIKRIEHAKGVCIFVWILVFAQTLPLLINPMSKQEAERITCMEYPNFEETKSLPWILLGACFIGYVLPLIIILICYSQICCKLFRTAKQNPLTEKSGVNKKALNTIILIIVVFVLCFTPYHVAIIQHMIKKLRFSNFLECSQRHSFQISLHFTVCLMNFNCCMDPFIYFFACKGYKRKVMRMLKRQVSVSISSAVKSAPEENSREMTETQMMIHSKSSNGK
CXCR6 inh: inhibitors of human CXCR6 receptor. O00574. 0.36% of 360,000 active. inhibition, % at 20 µM. CHO-K1 PathHunter CXCR6 beta-arrestin, luminescence; in the data active = inhibition above about 34%, passing the limit was not always enough;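 note: antagonist mode with CXCL16 agonist at 10 nM final; 0% = 10 nM CXCL16 with DMSO and 100% = unstimulated wells without agonist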
APJ antag: antagonists of human APJ apelin receptor; inhibition, % at 20 µM; CHO-K1 APJ beta-arrestin complementation, luminescence; 0.32% of 330,000 active; P35414;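 active = inhibition above about 40% at 20 µM, limit read from the data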;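 note: cells challenged with 10 nM apelin-13 agonist together with compound; plate controls were apelin-13 plus DMSO wells for no effect and DMSO wells lacking apelin-13 for full effect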
APJ ag: agonists of human APJ apelin receptor | P35414 | CHO-K1 APJ PathHunter beta-arrestin, luminescence; 0% DMSO wells, 100% apelin | activation, % at 20 µM | AID 2520 | 0.11% of 330,000 active;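 active = activation more than six SD over the plate average, tested at 20 µM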;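 note: 0% = DMSO alone and 100% = apelin-13 at 10 nM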
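system = engineered CHO-K1 APJ arrestin reporter cells | input = 1000 cells per well | timing = overnight seeding, 90 min compound at 25 °C, 1 h detection | measured by = enzyme-fragment complementation luminescence | read-out = beta-arrestin recruitment to APJ as agonist activity, luminescent signal | control set = negative DMSO alone, positive Apelin-13 at 10 nM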
hiPSC survival: enhancers of human iPSC single-cell survival; survival enhancement, % at 20 µM; AID 602274; hiPSC single-cell survival, ATPlite luminescence; 100% = ROCK inhibitor wells, 0% = DMSO; 0.044% of 360,000 active; in the data active = survival enhancement above about 18%;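 note: cells exposed to compounds for 16 hours before the ATP read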
* hit, by the source's call.

Screening CN(C)S(=O)(=O)c1ccc(C(=O)Nc2nc(-c3cccs3)cs2)cc1 returned CCR6 antagonist 10, EBI2 antag 77*, CXCR6 inh 2, APJ antag 1, APJ ag 0 and hiPSC survival -2.
For Cc1cccc(NC2=C/C(=N/S(=O)(=O)c3cccs3)c3ccccc3C2=O)c1 the results were CCR6 antagonist 53*, EBI2 antag 17, CXCR6 inh 27 and hiPSC survival -3.
`CC(C)C(NC(=O)C1CCCCC1)C(=O)NCc1ccccn1` (stereo not drawn) gave CCR6 antagonist 1, EBI2 antag 3, CXCR6 inh 2, APJ antag 14, APJ ag -4 and hiPSC survival 0.
Screening CC(=O)C1=CCC(c2ccccc2)N(S(=O)(=O)c2cccc(C)c2)C1 (stereo not drawn) returned EBI2 antag -6, CXCR6 inh 3 and hiPSC survival -2.
`Cc1c([N+](=O)[O-])cc(N2C(=O)C=CC2=O)cc1[N+](=O)[O-]` gave EBI2 antag 0, CXCR6 inh 52* and hiPSC survival 4.
For CCOc1ccc(-c2nc(N)ncc2Oc2ccccc2Br)c(O)c1 the results were CCR6 antagonist 8, EBI2 antag 29, CXCR6 inh 4, APJ antag -3, APJ ag -5 and hiPSC survival 1.
For N#CC(=C1C=C(Br)C(=NO)C=C1Cl)c1cccc2ccccc12 the results were EBI2 antag 10, CXCR6 inh 40* and hiPSC survival -4.
Screening COc1cc(/C=N/Nc2nc(C)nc3c2cnn3-c2ccccc2)ccc1O returned CCR6 antagonist -2, EBI2 antag 56*, CXCR6 inh 3 and hiPSC survival -1.
Screening COc1cccc(NC(=O)c2nc(S(C)(=O)=O)ncc2Cl)c1 returned CCR6 antagonist 44, EBI2 antag 2, CXCR6 inh 37, APJ antag 36, APJ ag -4 and hiPSC survival 0.
`Cc1cc(C)c(C2=CC(=O)C[C@H](c3ccc4c(c3)OCO4)C2)c(C)c1` gave CCR6 antagonist 16, EBI2 antag 7, CXCR6 inh -6, APJ antag -1, APJ ag -4 and hiPSC survival 10.
For CC(Sc1cccc[n+]1[O-])C(=O)NC1CCCCC1C (stereo not drawn) the results were CCR6 antagonist -2, EBI2 antag -1, CXCR6 inh 6, APJ antag -6, APJ ag 0 and hiPSC survival 3.
Screening O=C(N/N=C/c1cc(Cl)ccc1O)c1ccc(Br)cc1 returned CCR6 antagonist 12, EBI2 antag 48*, CXCR6 inh 2 and hiPSC survival -1.
`O=C(OCn1ncc(Cl)c(Cl)c1=O)c1ccccc1Cl` gave CCR6 antagonist 22, EBI2 antag 51*, CXCR6 inh 31 and hiPSC survival 18.
For COc1cc(/C=C(/C#N)C(=O)NCCc2c[nH]c3ccccc23)ccc1OCc1ccccc1F the results were CCR6 antagonist 58*, EBI2 antag 28, CXCR6 inh 32, APJ antag 7, APJ ag 11 and hiPSC survival -2.
For CCOC(=O)c1c(C)nsc1NC(=O)C1CCCCC1 the results were CCR6 antagonist 24, EBI2 antag 3, CXCR6 inh 7, APJ antag 12, APJ ag -5 and hiPSC survival 0.
Screening COc1ccc(N2CCN(C(=O)c3ccc(Br)cc3)CC2)c([N+](=O)[O-])c1 returned CCR6 antagonist 11, EBI2 antag 72*, CXCR6 inh 1, APJ antag 11, APJ ag -2 and hiPSC survival 0.
Screening CC1(Br)C(Sc2ccccc2[N+](=O)[O-])=Nc2ccccc21 (stereo not drawn) returned EBI2 antag 12, CXCR6 inh 14 and hiPSC survival -1.
Screening CCOC(=O)/C(=C\c1ccccc1)C(=O)c1cc(C(C)=O)c(Nc2ccccc2)s1 returned CCR6 antagonist 27, EBI2 antag 48*, CXCR6 inh 11, APJ antag 17, APJ ag 6 and hiPSC survival 0.
For CCOC(=O)C1CCCN(C(=O)/C=C/c2cc(OC)c(OC)c(OC)c2)C1 (stereo not drawn) the results were CCR6 antagonist -3, EBI2 antag 5, CXCR6 inh -3, APJ antag 2, APJ ag -5 and hiPSC survival 3.
For Cc1ccc(Cc2cnc(N3C(=N)SC(c4ccccc4)C3=O)s2)cc1 (stereo not drawn) the results were CCR6 antagonist 62*, EBI2 antag -13, CXCR6 inh 29, APJ antag -8, APJ ag -3 and hiPSC survival 0.
For CCc1noc(C)c1C(=O)N(C)CC(=O)Nc1cccc(OC)c1 the results were CCR6 antagonist -7, EBI2 antag -2, CXCR6 inh 6, APJ antag 4, APJ ag -5 and hiPSC survival 0.
CCOC(=O)C1=C(O)/C(=C/c2cn(CC(=O)NCC3CCCO3)c3ccccc23)SC1=Nc1ccc(C)cc1 (stereo not drawn) was read as CCR6 antagonist 16, EBI2 antag 49*, CXCR6 inh 12, APJ antag 17, APJ ag -11 and hiPSC survival -3.
Screening Cc1cc(NC(=O)COC(=O)C2CC(=O)N(c3cccc(C)c3C)C2)no1 (stereo not drawn) returned CCR6 antagonist 5, EBI2 antag -9, CXCR6 inh 2, APJ antag 19, APJ ag -2 and hiPSC survival -1.
`O=C(Nc1ccc(Cl)cc1)Nc1nnc(Cc2ccc([N+](=O)[O-])cc2)s1` gave CCR6 antagonist 10, EBI2 antag -7, CXCR6 inh -6, APJ antag 1, APJ ag 2 and hiPSC survival -2.
Screening COc1cc2c(cc1OC)CN(C1CCCN(Cc3cc(Cl)ccc3O)C1)CC2 (stereo not drawn) returned CCR6 antagonist 15, EBI2 antag 5, CXCR6 inh 0, APJ antag -21, APJ ag -4 and hiPSC survival -1.
For CCCCNc1c(-c2ccc(SC(C)CC)c(OC)c2)nc2ccc(C)cn12 (stereo not drawn) the results were CCR6 antagonist 0, EBI2 antag 55*, CXCR6 inh 13, APJ antag -6, APJ ag 9 and hiPSC survival 0.
For N=C1S/C(=C\c2ccc(-c3cccc(Cl)c3)o2)C(=O)N1c1nccs1 the results were CCR6 antagonist 82*, EBI2 antag 67*, CXCR6 inh 54* and hiPSC survival -4.
COc1ccc(-c2csc(N3C(=N)SCC3=O)n2)cc1 was read as CCR6 antagonist 56*, EBI2 antag -4, CXCR6 inh 29, APJ antag 19, APJ ag -6 and hiPSC survival -3.
